This is an account of results in ChEMBL document CHEMBL5046259, “Cannabinoids Block Cellular Entry of SARS-CoV-2 and the Emerging Variants” (J Nat Prod, 2022).

Holding throughout (assay type): functional, organism-based
The test system of test [1] is SARS-CoV-2. Nature of the test: Antiviral activity against pseudovirus SARS-CoV-2 spike protein infected in HEK293T cells overexpressing ACE2 assessed as inhibition on pseudovirus infection incubated for 45 hrs by fluorescence microscopy. The note with it: Severe acute respiratory syndrome coronavirus 2, HEK-293T. In a few lines: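 293T-ACE2 cells were seeded at 10 000 per well. Spike-pseudotyped lentivirus carrying a GFP reporter was mixed with 2-fold serial dilutions of compound (in DMSO) or vehicle for 1 h at 37 °C, then added to cells with 5 μg/mL Polybrene. After 44 h, cells were fixed and DAPI-stained. Total GFP area was normalized to DAPI and to vehicle (n = 3). IC50 came from a three-parameter logistic fit.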

Test [2] relates to SARS-CoV-2. Nature of the test: Antiviral activity against SARS-CoV-2 variant B.1.1.7 strain infected in African green monkey Vero E6 cells assessed as inhibition of viral entry incubated for 1 hr proir to infection and measured after 48 hrs by Focus forming assay. The following applies: Severe acute respiratory syndrome coronavirus 2, B.1.1.7, Vero C1008.
Test [3] deals with SARS-CoV-2. Nature of the test: Antiviral activity against SARS-CoV-2 variant B.1.351 strain infected in African green monkey Vero E6 cells assessed as inhibition of viral entry incubated for 1 hr prior to infection and measured after 48 hrs by Focus forming assay. The following applies: Severe acute respiratory syndrome coronavirus 2, B.1.351, Vero C1008.

Converted amounts (≈) assume the structure as drawn.

As to `CCCCCc1cc(O)c(C/C=C(\C)CCC=C(C)C)c(O)c1C(=O)O` [CANNABIGEROLIC ACID], the results for the IC50 in test [1], in test [2] and in test [3] were 8.4 µg/mL (≈ 23.3 µM), 26 µg/mL (≈ 72.1 µM) and 35 µg/mL (≈ 97.1 µM), respectively.

For `C=C(C)[C@@H]1CCC(C)=C[C@H]1c1c(O)cc(CCCCC)c(C(=O)O)c1O` [CANNABIDIOLIC ACID], the IC50 in test [1] came out at 7.7 µg/mL (≈ 21.5 µM); in test [2] it was 11 µg/mL (≈ 30.7 µM); in test [3], 19 µg/mL (≈ 53 µM).
